Test results from ChEMBL document CHEMBL1153408, “Molecular modeling studies and in vitro bioactivity evaluation of a set of novel 5-nitro-heterocyclic derivatives as anti-T. cruzi agents” (2009).

Key:
Assay type in all cases: functional
Trypanosoma cruzi [1] = assay: Antitrypanosomal activity against Trypanosoma cruzi Y epimastigotes assessed as parasite growth at 1 ug/ml after 24 hrs
Procedure, shortened: (§1)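 Y strain epimastigotes grown in LIT medium (pH 7.2, 10% FBS, 2% hemoglobin). Compounds dissolved in DMSO and diluted into LIT. Parasites added at an initial 10^6/mL and incubated at 28 °C for 24 h. Cells counted in a Neubauer chamber at 0 h and 24 h, in triplicate. Growth % = (L24 − L0) × 100/L0.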

Trypanosoma cruzi [2] = assay: Antitrypanosomal activity against Trypanosoma cruzi Y epimastigotes assessed as parasite growth at 20 ug/ml after 24 hrs; procedure, shortened: as §1
Trypanosoma cruzi [3] = assay: Antitrypanosomal activity against Trypanosoma cruzi Y epimastigotes assessed as parasite growth at 10 ug/ml after 24 hrs; procedure, shortened: as §1

Compound	Parasite growth (Trypanosoma cruzi [1])	Parasite growth over 24 h (Trypanosoma cruzi [2])	Activity (Trypanosoma cruzi [3])
O=C(N/N=C/c1ccc([N+](=O)[O-])s1)c1ccccc1	13%	0%	57.3%
O=C(N/N=C/c1ccc([N+](=O)[O-])s1)c1ccc(Cl)cc1	4%	0%	0%
COc1ccc(C(=O)N/N=C/c2ccc([N+](=O)[O-])s2)cc1	100%	0%	0%
O=C(N/N=C/c1ccc([N+](=O)[O-])o1)c1ccccc1	0%	0%	0%
NS(=O)(=O)c1ccc(C(=O)N/N=C/c2ccc([N+](=O)[O-])s2)cc1	16%	19%	18.2%
O=C(N/N=C/c1ccc([N+](=O)[O-])o1)c1ccc(Cl)cc1	0%	0%	0%
O=C(N/N=C/c1ccc([N+](=O)[O-])s1)c1ccc(C(F)(F)F)cc1	28.4%	0%	0%
O=C(N/N=C/c1ccc([N+](=O)[O-])s1)c1ccc(O)cc1			56.6%
CN(C)c1ccc(C(=O)N/N=C/c2ccc([N+](=O)[O-])s2)cc1	10%	0%	43.6%
N#Cc1ccc(C(=O)N/N=C/c2ccc([N+](=O)[O-])s2)cc1			0%
O=C(Cn1ccnc1[N+](=O)[O-])NCc1ccccc1 [BENZNIDAZOLE]		3%	30%
